Assay results from different studies.
Lines come from different studies, so protocols differ.
Target: Interferon-induced, double-stranded RNA-activated protein kinase (EIF2AK2, Homo sapiens, UniProt P19525)

SMILES	assay	test system	conditions	endpoint	value
CCCCNc1ncc2c(-c3ccc(F)cc3)nn(C[C@H]3CC[C@H](N)CC3)c2n1	target engagement in cells, inhibitor, chemoproteomics	–	20 mM	inhibition	8.5%
Cc1ccc(NC(=O)c2ccc(C)c(C(F)(F)F)c2)cc1C#Cc1nn(C2CCC(O)CC2)c2ncnc(N)c12 (centres unmarked)	cell-free assay	–	10 µM	remaining signal	75%
Cc1ccc(C(=O)Nc2ccc(CN3CCN(C)CC3)c(C(F)(F)F)c2)cc1C#Cc1cnc2cccnn12	enzyme activity, inhibitor	–	23.5 nM	remaining activity	100%
Cc1nc(N2CC[C@@H](O)C2)ncc1-c1cc(C(F)(F)F)cc2[nH]ncc12	binding, competition with immobilised ligand	–	1 µM	remaining binding	100%
CC(C)(C)c1nc(-c2cccc(NS(=O)(=O)c3c(F)cccc3F)c2F)c(-c2ccnc(N)n2)s1	enzyme activity, inhibitor, radiometric	–	1 µM	remaining activity	95%
c1ccc(CNc2nc(N3CCOc4ccccc43)nc3c2CCCC3)cc1	target engagement in cells, inhibitor, chemoproteomics	–	20 mM	inhibition	-5.4%
CNc1cc(Oc2cc(C(=O)Nc3cc(N4CCN(C)CC4)cc(C(F)(F)F)c3)ccc2C)ncn1	target engagement in cells, inhibitor, chemoproteomics	Huh-7	1 µM	inhibition	-13%
Nc1ncnc2occ(-c3ccc(NC(=O)Nc4cc(C(F)(F)F)ccc4F)cc3)c12	cell-free assay, inhibitor	–	20 µM	remaining signal	54%
CC(C)(C)c1nc2c(s1)c1nc(N)ncc1c1ccc(NS(=O)(=O)c3c(F)cccc3F)c(F)c12	enzyme activity, inhibitor, radiometric	–	1 µM	remaining activity	93%
CC(C)CC(=O)N1CCc2nc(-c3ccc(Br)cc3)nc(N(C)Cc3ccccc3)c2C1	cell-free assay, competition with immobilised ligand	–	0.1 µM	remaining binding	100%
CC/C(=N\NC(=O)NCc1cccc(O)c1)c1ccc(O)c(C)c1O	enzyme activity, inhibitor	–	0.1 µM	inhibition	8.7%
Cc1ccc(C(=O)NCc2ccsc2)cc1C#Cc1cn(C(C)C)c2ncnc(N)c12	enzyme activity, inhibitor	–	1 µM	activity vs control	97%
C[C@H]1CCN(c2nccc(-c3cnn4ncccc34)n2)C1	binding	–	1 µM	remaining binding	100%
Cc1cnc(NC2CCOCC2)nc1-n1cnc(C(=O)NC(CN)c2cc(F)cc(Cl)c2)c1 (centres unmarked)	enzyme activity, inhibitor, radiometric	–	1 µM	remaining activity	39%
CN1CC(Oc2cnc(C#N)cc2-c2ccn3nc(NC(=O)C4CC4)cc3c2)C1	enzyme activity, inhibitor	–	1 µM	inhibition	14%
N#Cc1ccc(Nc2ccc3[nH]c(=O)[nH]c3c2)c(Cl)c1	cell-free assay, competition with immobilised ligand	–	1 µM	remaining binding	57%
Cc1cc(NC(=O)c2cccc3cc(-c4cccc5[nH]nc(N)c45)ccc23)ccc1F	enzyme activity, inhibitor	–	0.1 µM	activity vs control	106%
